HSF1 activator: increases HSF-1 driven luciferase reporter signal; NIH3T3-HGL HSF-1 luciferase reporter, MG132, 8 h; 100% = twice DMSO control signal; activation, % at 9 µM; 300,000 compounds, 1.7% hits; AID 504408;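 active means mean replicate activation of at least 50% with a set share of replicates each reaching 50%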
Hsp70 activator: transcriptional activators of Hsp70. AID 1203. 200,000 compounds, 0.04% hits. activation, % at 10 µM. HeLa Hsp70 promoter luciferase reporter, luminescence; scaled: vehicle 0, proteasome-inhibitor control 100%;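 active means activation above the mean across all tested compounds plus 3 SD, cutoff set per campaign, cut at about 5.5% in these data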
HSF1 inh: HSF1 inhibition; NIH3T3-HGL HSE-luciferase, MG132-induced, luminescence 8 h; stronger effect = lower value; activity change, negative = inhibition, % at 7.5 µM (by protocol); 300,000 compounds, 0.77% hits;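 active means more than half of replicate wells show activity change below -50%, luminescence cut by over half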;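 further: luciferase reports HSF-1 transcriptional activity via heat shock element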
T cruzi repl: T. cruzi replication inhibition | inhibition, % (test concentration not listed) | T. cruzi beta-gal in NIH3T3, luminescence, 90 h | AID 1885 | 300,000 compounds, 1.4% hits;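 active means mean inhibition across valid replicates above about 55%, limit read from the data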;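 further: signal also drops with host cell toxicity which is not excluded here; higher percent means less beta-gal luminescence so fewer parasites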
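System: NIH/3T3 fibroblasts plus reporter T. cruzi. Medium: DMEM plus 2% FBS. Probe or stimulus: 5000 reporter trypomastigotes per well. Compound: single 50 nL compound addition per well in DMSO. Incubation: co-culture of at least 90 h after 3 h attachment. Detection: GalScreen β-gal luminescence, detergent lysis, 60 min. Evaluation: parasite load inhibition, %.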
L major viab: reduces viability of Leishmania major promastigotes | resazurin fluorescence viability | inhibition, % at 10 µM | 200,000 compounds, 9% hits | AID 1063; in the data active means inhibition above about 50%;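 further: promastigotes grown with compound for 44 hours at 28 °C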
L major 1uM: blocks Leishmania major promastigote growth at 1 uM, repeat screen. shares compounds with L major viab. L. major promastigote growth, resazurin fluorescence, 48 h. inhibition, % at 1 µM. 1,100 compounds, 13% hits. AID 1258;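 active means inhibition above about 50% in both repeat tests, limit read from the data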
Large screens that a line does not name were inactive (follow-up assays come after a bar, where shown); ! = repeats disagree. This excerpt belongs to a sample that is enriched for hits.

O=C(CSc1nc2c(oc3ccccc32)c(=O)n1CC1CCCO1)NCc1ccccc1 (stereo not given)	none (no result: Hsp70 activator, L major viab)
Cc1ccc(-c2noc(CSc3nnc(Cc4ccccc4)n3-c3cccc(C)c3)n2)cc1	L major viab 80
CC1(C)Cc2ccccc2C(NNC(=O)c2ccccn2)=N1	L major viab 98 | L major 1uM inactive
O=C(CSc1nc2c(cnn2-c2ccccc2)c(=O)[nH]1)N1N=C(c2cccs2)CC1c1ccc(F)cc1 (stereo not given)	L major viab 68.9
O=C(O)C1C2C=CC(C2)C1C(=O)NCc1ccc2c(c1)OCO2 (stereo not given)	none
Nc1nnc(-c2cn(-c3ccccc3)nc2-c2ccccc2)o1	L major viab 55 | L major 1uM inactive
CN1/C(=N\O)c2cccc3cccc1c23	none
NC1=NC2=C(CCCC2)C2(CCCCC2)S1	L major viab 54 | L major 1uM inactive
Clc1ccc(-c2nnnn2-c2ccc(Cl)cc2)cc1	none (no result: Hsp70 activator, L major viab)
COc1ccc(NC(=O)Nc2cccc([N+](=O)[O-])c2)cc1Cl	L major viab 98 | L major 1uM inactive
CCCc1nc2c(=O)n(C)c(=O)nc-2n(C)n1	L major viab 101 (no result: HSF1 activator, HSF1 inh, T cruzi repl) | L major 1uM 94
CN(C)S(=O)(=O)c1ccc(/C(O)=C2/C(=O)C(=O)N(Cc3cccnc3)C2c2cccs2)cc1 (stereo not given)	none
C(=C\c1ccccc1)/CN1CCN(Cc2ccc3c(c2)OCO3)CC1	none (no result: Hsp70 activator, L major viab)
O=C(O)c1ccc(-n2cc(C(=O)c3ccccc3O)cn2)cc1	none (no result: Hsp70 activator, L major viab)
Cc1cc(C)cc(NS(=O)(=O)c2ccc3c(c2)c(=O)n(C)c(=O)n3C)c1	L major viab 97
CC12CCC(O)CC1=CCC1C2CCC2(C)C1CCC21CCC(=O)O1 (stereo not given)	L major viab 68 | L major 1uM inactive
Cc1ccc(N(C)S(=O)(=O)c2ccc3c(c2)NC(=O)C(C)S3)cc1 (stereo not given)	none (no result: Hsp70 activator, L major viab)
Cc1onc(-c2c(F)cccc2Cl)c1C(=O)N1CCc2ccccc21	none
C#CCNC(=O)C1=C[C@H](C)C[C@H](OCc2ccc(CO)cc2)O1	none (no result: Hsp70 activator, L major viab)
CC1=C/C(=N\NC(=S)NCc2ccccc2)CC1	T cruzi repl 69
CC1CCCCN1C(=O)COC(=O)c1cccc(NS(=O)(=O)c2ccccc2)c1 (stereo not given)	none (no result: Hsp70 activator, L major viab)
COc1ccc(C(C(=O)NC2CCCCC2)N(C(=O)CCl)c2ccc(Cl)cc2)cc1 (stereo not given)	HSF1 inh -85.6, T cruzi repl 56.5, L major viab 100.3
N#Cc1ccc(NC(=S)Nc2ccccc2)cc1	L major viab 62 | L major 1uM inactive
O=C(/C=C/c1ccc(Cl)cc1)Nc1nccs1	HSF1 activator 62.9
O=c1cc(-c2ccccc2)nc2cc(-c3ccc(F)cc3)[nH]n12	none (no result: Hsp70 activator, L major viab)
C(#Cc1ccc(C#CCN2CCCC2)cc1)CN1CCCC1	L major viab 92
COc1ccc(C2(C(=O)Nc3ccc(C)c(C)c3)CCOCC2)cc1	none
Cc1nc(CNS(=O)(=O)c2ccc(Br)cc2)cs1	none (no result: Hsp70 activator, L major viab)
c1cnc2c(c1)ccc1cccnc12	T cruzi repl 55!, L major viab 100 | L major 1uM 52!
O=C(c1cc(-c2ccc(O)cc2)on1)N1CCCCCC1	HSF1 activator 68.4 (no result: Hsp70 activator, L major viab)
Cc1cc(NC(=O)c2cc(-c3cccnc3)nc3c(C)c(C)ccc23)no1	none
Cc1ccc(C(=O)N2CCN(CCNC(=O)C(=O)NCc3ccc(Cl)cc3)CC2)cc1	none (no result: Hsp70 activator, L major viab)
O=c1ccn(-c2cccc(C(F)(F)F)c2)nc1-c1ccn(-c2cccc(Cl)c2)n1	none
CCCc1c(C)[nH]c2nc3ccccc3n2c1=O	none (no result: Hsp70 activator, L major viab)
Cc1onc(-c2c(Cl)cccc2Cl)c1C(=O)N1CCCc2ccccc21	L major viab 92 | L major 1uM inactive
CC(CCN1CCN(CCO)CC1)c1ccccc1 (stereo not given)	none (no result: Hsp70 activator, L major viab)
O=Cc1ccnc(-c2ccc(OC(=O)c3ccco3)cc2)n1	none
Cc1ccc(Nc2ccc([N+](=O)[O-])nc2[N+](=O)[O-])cc1	T cruzi repl 62, L major viab 70
Cc1cc(C)cc(OCCn2ccnc2)c1	none (no result: Hsp70 activator, L major viab)
CCc1ccc2oc(-c3ccc(OC)cc3)cc(=Nc3c(C)n(C)n(-c4ccccc4)c3=O)c2c1	T cruzi repl 64, L major viab 90 | L major 1uM inactive
Cn1c(-c2ccc(C=O)s2)nc2c3ccccc3c3ccccc3c21	L major viab 68 | L major 1uM inactive
CC1=C(C(N)=O)C(c2ccccc2)n2nc(-c3cccc(C)c3)nc2N1 (stereo not given)	none
Cc1ccc(NC(=O)C2CCN(S(=O)(=O)c3cccs3)CC2)cc1	none
COc1ccccc1N1CCN(C2CCN(C(=O)c3cccc(F)c3)CC2)CC1	L major viab 82 | L major 1uM inactive
Cc1cc(OCCCn2ccnc2)cc(C(C)C)c1	L major viab 78
Cc1nn(-c2ccccc2)c2c1C(O)n1c(nc3ccccc31)S2 (stereo not given)	L major viab 58 | L major 1uM inactive
COc1ccc(C(=O)O/N=C(\N)Cc2ccc(Cl)cc2)cc1OC	T cruzi repl inconclusive, L major viab 66 | L major 1uM inactive
CCOc1ccc(C(=O)CCC(=O)N(CC)CC(=O)NCc2ccc(Cl)cc2)cc1	none (no result: Hsp70 activator, L major viab)
S=c1[nH]nc(-c2cc(-c3ccco3)[nH]n2)n1-c1cccc2ccccc12	L major viab 98 | L major 1uM inactive
COc1cc2c(cc1NCc1ccccn1)oc1ccccc12	L major viab 73 | L major 1uM inactive
O=C(c1nn(Cc2ccccc2)c(=O)c2ccccc12)N1CCN(C/C=C/c2ccccc2)CC1	none
CCOC(=O)c1c(NC(=O)CSc2ncnc3ccccc23)sc(C)c1C	L major viab 77
Cc1csc(C(=O)NN)c1N(C)C	none (no result: Hsp70 activator, L major viab)
Cc1csc(=O)n1CC(=O)OCC(=O)Nc1ccc(Cl)cc1F	none (no result: Hsp70 activator, L major viab)
CC(=O)Oc1c(C)cc(O)c2ccccc12	L major viab 82 | L major 1uM inactive
O=C(Cc1ccc(F)cc1)Nc1nccs1	none (no result: Hsp70 activator, L major viab)
CCC(c1nnnn1C1CCCC1)N(Cc1cccs1)Cc1cc2cc(C)ccc2[nH]c1=O (stereo not given)	L major viab 63
CCOc1ccc2c(c1)c1nnc(SCC(=O)NC3CC3)nc1n2C	none (no result: Hsp70 activator, L major viab)
CCNc1nc(OC)nc(N(OC)S(=O)(=O)c2ccc(C)cc2)n1	none (no result: Hsp70 activator, L major viab)
c1ccc(C(c2ccccc2)c2nc(-c3cccnc3)no2)cc1	L major viab 68 | L major 1uM inactive
Fc1ccccc1CNCCC(Cc1ccccc1)c1ccc2c(c1)OCO2 (stereo not given)	L major viab 66
